Test results from ChEMBL document CHEMBL1155483, “Anthranilic acid replacements in a niacin receptor agonist” (Bioorg Med Chem Lett, 2010).
One block for each compound: values may come before it.

What was measured:
[1] = Oral bioavailability in mouse plasma; assay type: ADME, organism-based
[2] = Cmax in mouse plasma; assay type: ADME, organism-based
[3] = Half life in mouse plasma; assay type: ADME, organism-based
[4] = Clearance in mouse plasma; assay type: ADME, organism-based
[5] = Volume of distribution at steady state in mouse plasma; assay type: ADME, organism-based; details: read-out: Vdss
[6] = molecular target: Hydroxycarboxylic acid receptor 2 (Homo sapiens) (UniProt Q8TDS4); assay: Displacement of [3H]niacin from human niacin receptor expressed in CHO-KI cells in presence of human serum; assay type: cell-based
How it was run: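 Membranes from CHO-K1 cells stably expressing the niacin receptor; [3H]niacin displacement titrated with and without added human serum (serum level not stated); the serum shift is given as fold change. Values are means of two independent titrations, with calculated standard errors below 15%.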

[7] = molecular target: Hydroxycarboxylic acid receptor 2 (Homo sapiens) (UniProt Q8TDS4); assay: Displacement of [3H]niacin from human niacin receptor expressed in CHO-KI cells at 25 uM; assay type: cell-based
[8] = Clearance in rat plasma; assay type: ADME, organism-based
[9] = Oral bioavailability in rat plasma; assay type: ADME, organism-based
[10] = Volume of distribution at steady state in rat plasma; assay type: ADME, organism-based; details: read-out: Vdss
[11] = Cmax in rat plasma; assay type: ADME, organism-based
[12] = Half life in rat plasma; assay type: ADME, organism-based

Hydroxycarboxylic acid receptor 2 (Homo sapiens), sequence (Q8TDS4 whole entry): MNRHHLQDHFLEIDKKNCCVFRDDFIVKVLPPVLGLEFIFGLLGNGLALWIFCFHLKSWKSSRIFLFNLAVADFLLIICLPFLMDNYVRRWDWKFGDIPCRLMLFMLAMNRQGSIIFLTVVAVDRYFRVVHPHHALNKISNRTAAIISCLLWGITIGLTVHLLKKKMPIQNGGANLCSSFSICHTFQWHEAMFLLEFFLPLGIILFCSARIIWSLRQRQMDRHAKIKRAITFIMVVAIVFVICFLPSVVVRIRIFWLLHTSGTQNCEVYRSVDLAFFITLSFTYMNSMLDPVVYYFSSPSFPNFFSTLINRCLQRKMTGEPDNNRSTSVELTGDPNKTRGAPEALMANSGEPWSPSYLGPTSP

SMILES: C[C@H]1CC(NC(=O)CCc2nc(-c3ccc(O)cn3)no2)=C(C(=O)O)C[C@H]1c1cccc(F)c1
bioavailability [1]: 2%
Cmax [2]: 0.3 µM
half-life [3]: 3.9 h
clearance [4]: 5.6 mL/min/kg
Vd [5]: 0.76 L/kg

SMILES: O=C(CCc1ccc2cc(O)ccc2c1)NC1=C(C(=O)O)CC(c2cccc(F)c2)CC1 (stereo not drawn)
fold change (FC) [6]: > 400

SMILES: O=C(CCc1nc(-c2ccc(F)cn2)no1)NC1=C(C(=O)O)CCCC1
fold change (FC) [6]: > 400

SMILES: O=C(CCc1nc(-c2ccc(O)cn2)no1)NC1=C(C(=O)O)CCCC1
bioavailability [1]: 13%
Cmax [2]: 3.9 µM
half-life [3]: 1.3 h
clearance [4]: 2 mL/min/kg
Vd [5]: 0.21 L/kg

SMILES: O=C(CCc1nc(-c2ccc(F)cn2)no1)NC1=C(C(=O)O)CC(c2cc(F)cc(F)c2)CC1 (stereo not drawn)
fold change (FC) [6]: 30

SMILES: O=C(CCc1ccc(-c2ccc(O)cc2)cc1)NC1=C(C(=O)O)CC(c2cccnc2F)CC1 (stereo not drawn)
bioavailability [1]: 12%
Cmax [2]: 1.2 µM
half-life [3]: 1.8 h
clearance [4]: 5.4 mL/min/kg
Vd [5]: 0.42 L/kg

SMILES: O=C(CCc1ccc2cc(O)ccc2c1)NC1=C(C(=O)O)CC(c2ccc(F)nc2)CC1 (stereo not drawn)
fold change (FC) [6]: 90

SMILES: NC(Cc1nc(-c2ccc(F)cn2)no1)C(=O)NC1=C(C(=O)O)CCCC1 (stereo not drawn)
bioavailability [1]: 87%
Cmax [2]: 16 µM
half-life [3]: 14 h
clearance [4]: 0.5 mL/min/kg
Vd [5]: 1.4 L/kg
fold change (FC) [6]: > 400

SMILES: NC(Cc1nc(-c2ccc(F)cn2)no1)C(=O)NC1=C(C(=O)O)CC(c2cc(F)cc(F)c2)CC1 (stereo not drawn)
clearance [8]: 2.3 mL/min/kg
bioavailability [9]: 44%
Vd [10]: 2.4 L/kg
Cmax [11]: 3.8 µM
half-life [12]: 4.8 h
fold change (FC) [6]: 30

SMILES: O=C(CCc1ccc(-c2ccc(O)cc2)cc1)Nc1ccccc1C(=O)O
bioavailability [1]: 35%
Cmax [2]: 4 µM
half-life [3]: 2.4 h
clearance [4]: 8.7 mL/min/kg
Vd [5]: 0.78 L/kg

SMILES: O=C(CCc1ccc2cc(O)ccc2c1)NC1=C(C(=O)O)CC(c2cc(F)cc(F)c2)CC1 (stereo not drawn)
fold change (FC) [6]: > 400

Second part, the compound after the results:

inhibition [7]: 7%
SMILES: N#CC1CCC(NC(=O)CCc2ccc3cc(O)ccc3c2)=C(C(=O)O)C1 (stereo not drawn)

fold change (FC) [6]: > 400
SMILES: CCCC1CCC(NC(=O)CCc2ccc3cc(O)ccc3c2)=C(C(=O)O)C1 (stereo not drawn)

fold change (FC) [6]: > 400
SMILES: Cn1cc(C2CCC(NC(=O)CCc3ccc4cc(O)ccc4c3)=C(C(=O)O)C2)cn1 (stereo not drawn)

fold change (FC) [6]: 100
SMILES: O=C(CCc1ccc2cc(O)ccc2c1)NC1=C(C(=O)O)CC(c2cccnc2F)CC1 (stereo not drawn)

fold change (FC) [6]: > 400
SMILES: O=C(CCc1ccc2cc(O)ccc2c1)NC1=C(C(=O)O)CC(c2ccccc2F)CC1 (stereo not drawn)

fold change (FC) [6]: 200
SMILES: Cn1nccc1C1CCC(NC(=O)CCc2ccc3cc(O)ccc3c2)=C(C(=O)O)C1 (stereo not drawn)
